Scp-1 inhibitor: blocks human Scp-1 phosphatase activity. Recombinant Scp1, phosphopeptide, malachite green phosphate absorbance. inhibition, % at 20 µM. Q9GZU7. 0.88% of 340,000 active. AID 493091;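 active = inhibition above about 50% at 20 µM, limit read from the data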;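 also: plate controls were DMSO wells with enzyme for no effect and wells lacking enzyme for full effect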
Target sequence (Q9GZU7 76-261 limits assumed): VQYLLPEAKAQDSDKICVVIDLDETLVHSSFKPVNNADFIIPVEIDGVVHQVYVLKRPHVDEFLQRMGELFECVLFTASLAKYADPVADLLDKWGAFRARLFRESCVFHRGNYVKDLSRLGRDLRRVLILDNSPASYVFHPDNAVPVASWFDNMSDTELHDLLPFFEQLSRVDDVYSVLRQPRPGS
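Test system: SCP-1 phosphatase catalytic domain, residues 76-261 | Compound dosing: One concentration, 20 µM, with 1.0% DMSO | Schedule: 45 min room-temperature reaction, 5 min colour, 30 min stabiliser | Detection: Absorbance at 630 nm | Read-out basis: % inhibition of SCP-1 phosphate liberation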
DNMT1 inh: DNMT1 (human) enzyme inhibition; P26358; DNMT1 molecular beacon, Hinp1I cleavage, fluorescence; inhibition (reported as % activation of signal), % at 10 µM; 0.83% of 360,000 active; AID 588458; in the data active = inhibition above about 50%
LMPTP inh: blocks human LMPTP phosphatase. P24666. recombinant LMPTP-A, OMFP fluorogenic substrate, fluorescence intensity. inhibition, % at 20 µM. 0.22% of 360,000 active. AID 651560;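 active = compounds that cut the enzyme signal by at least half of the control window in the single-dose screen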;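 also: plate controls were DMSO wells with enzyme plus substrate for no effect and substrate without enzyme for full effect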
Target sequence (P24666 whole entry, looked up): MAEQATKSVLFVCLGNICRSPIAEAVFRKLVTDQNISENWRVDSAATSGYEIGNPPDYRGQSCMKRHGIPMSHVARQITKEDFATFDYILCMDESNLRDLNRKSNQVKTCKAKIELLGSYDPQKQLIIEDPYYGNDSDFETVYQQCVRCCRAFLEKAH
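Assay system: LMPTP-A enzyme. Input: 0.625 nM LMPTP-A final. Probe or stimulus: 400 µM OMFP. Compound dosing: single 20 µM dose. Schedule: 50 min dark incubation at room temperature. Detection: fluorescence intensity of OMFP turnover product. Read-out: percent inhibition versus substrate-only and uninhibited controls. Benchmarks: no-enzyme low control, uninhibited high control.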
STEP block: inhibitors of human striatal-enriched phosphatase STEP; inhibition, % at 20 µM; recombinant STEP, OMFP fluorogenic substrate, fluorescence; P54829; 0.25% of 360,000 active;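 active = inhibition at 20 µM, scaled per plate between control wells, above about 37%, limit read from the data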;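 also: 0% = DMSO with enzyme and substrate and 100% = substrate only without enzyme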
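Assay system: isolated STEP enzyme. Buffer or medium: pH 6.0 Bis-Tris with DTT and Tween 20. Also added: fluorogenic phosphatase substrate OMFP at 25 µM final. Dosing: 20 µM, 1% DMSO. Timing: 20 min reaction, room temperature, in the dark. Measured by: fluorescence intensity, excitation 480 nm, emission 540 nm. Evaluation: normalized % inhibition.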
SUMO1-SIM PPI: alters human SUMO1 binding to SIM partners; inhibition, % at 20 µM; SUMO1 binding to a labelled peptide, TR-FRET, 1 h; 0.33% of 360,000 active; P63165; in the data active = inhibition above about 37%
Target sequence (P63165 whole entry, looked up): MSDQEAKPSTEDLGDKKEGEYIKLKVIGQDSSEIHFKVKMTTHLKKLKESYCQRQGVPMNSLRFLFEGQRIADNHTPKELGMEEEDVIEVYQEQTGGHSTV
NadD block: blocks S. aureus nicotinate mononucleotide adenylyltransferase; inhibition, % at 20 µM; AID 602399; purified NadD enzyme, colorimetric absorbance read-out; 0.78% of 360,000 active; in the data active = inhibition above about 26%
Scp1 confirm: Scp-1 (human) inhibition, single-dose confirmed; shares compounds with Scp-1 inhibitor; recombinant SCP-1 catalytic domain, phosphate release, malachite green absorbance; inhibition, % at 20 µM; 61% of 2,500 active; AID 540281;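 also: plate controls were DMSO with enzyme for no effect and buffer wells lacking enzyme for full effect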
Scp-1 MG ctr: counter-screen for Scp-1 inhibitors: colorimetric interference. 2,500 tested, under 10 active. Colorimetric interference counterscreen, malachite green absorbance 630 nm. shares compounds with Scp-1 inhibitor. apparent inhibition (interference), % at 20 µM. AID 540313;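 also: compounds added after enzyme reaction finished so only phosphate colour detection is probed; plate controls were DMSO wells with completed Scp-1 reaction for no effect and substrate wells lacking enzyme for full effect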
Scp1 DSF: Scp-1 (human) binding by thermal shift. shares compounds with Scp-1 inhibitor. Recombinant SCP1, Sypro Orange thermal shift Tm. thermal shift relative to vanadate control, % at 40 µM. 25% of 1,500 active;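 active = substances whose mean melting-temperature shift, as a percentage of the reference inhibitor's shift, reaches about 5.3%, limit read from the data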;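 also: 0% = Tm of DMSO wells and 100% = Tm with sodium orthovanadate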
Active calls of the source: *; x = no result shown. Only some compounds are listed: those with a hit (about 2.3% of all), similar ones and a draw of the others.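 The calls were made as follows, unless noted: active = inhibition of at least 30% at 20 µM; inactive = the rest.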

SMILES	Scp-1 inhibitor	DNMT1 inh	LMPTP inh	STEP block	SUMO1-SIM PPI	NadD block	Scp1 confirm	Scp-1 MG ctr	Scp1 DSF
Cc1cc2nc(-c3ccc(C#N)cc3)c(Cc3ccsc3)n2c(C)c1Br	x	x	2	x	4	21	x	x	x
COc1ccccc1CNC(=O)CSc1ccsc1[N+](=O)[O-]	3	1	-1	1	-25	3	x	x	x
COc1ccc(NC(=O)Nc2ccc(N(C)C)cc2)cc1	57*	-8	0	-4	1	-1	-3	-14	x
C/C(CC(=O)NC1CCCCC1)=N\NC(=O)Cc1ccc(-c2ccccc2)cc1	69*	15	1	2	4	3	86*	-5	-7
Cc1ccc(NC(=O)CSCc2cc(=O)n3nc(C4CC4)sc3n2)cc1	-6	1	0	1	-7	-5	x	x	x
Cc1cccc(C(=O)NNC(=O)c2ccc(-c3ccccc3)cc2)c1	70*	41	43	11	5	-3	73*	-16	-9
Nc1ccc(C(=O)O)c(O)c1	24	-1	0	-1	0	0	x	x	x
c1ccc(-c2nnc(-c3ccco3)o2)cc1	-2	10	-1	-1	-1	-2	x	x	x
Cc1ccc(C(=O)OCC(=O)c2ccc(CC(=O)N3CCOCC3)s2)cc1C	55*	17	4	3	-6	3	57*	-16	4
COc1cccc(/C=C2\SC(=O)NC2=O)c1OCc1ccc(C(=O)O)cc1	5	5	-1	5	10	-1	x	x	x
CCCc1n(CC(O)COCC2CC=CCC2)c2ccccc2[n+]1C (centres undefined)	67*	-3	-1	-1	-3	11	10	-6	x
CCOC(=O)N1CCc2cc(OC)c(OC)c3c2c1cc1cc(OC)c(OC)cc13	-5	-27	6	4	-4	-6	x	x	x
Cc1cc(C)c2c(=N)c3ccccc3n(CCCCCCCCn3c4ccccc4c(=N)c4c(C)cc(C)nc43)c2n1	59*	13	87*	11	95*	27	5	15	x
Cn1c(SCC(=O)Nc2nncs2)nnc1C1CC1	79*	50	0	29	18	-2	53*	-15	5.5*
O=C(CNS(=O)(=O)c1ccccc1)Nc1ccccc1Br	50*	1	0	-4	2	0	-16	-17	x
COC(Cc1ccccc1N1CCCC1=O)OC	-9	4	0	3	4	-5	x	x	x
Cc1cc(C)n2nc(C(=O)OCC(=O)c3ccccc3)nc2n1	73*	3	0	2	1	1	-10	-21	x
CCN(CC)C(=O)Cn1c(C)c(/C=C/c2cc[n+](C)cc2)c2ccccc21	63*	10	0	-9	-93	14	0	-11	x
COc1ccc(C(=O)Nc2ccc3c(c2)C(=O)c2ccccc2C3=O)cc1OC	66*	57*	5	55*	21	0	16	-8	x
CC(=O)Nc1ccc(S(=O)(=O)Nc2nc3ccccc3nc2-n2ccc(=NC(=O)c3ccccc3)cc2)cc1	-1	0	-1	0	-12	10	x	x	x
COC1=C/C(=C/c2c(N)n3c(nc2=O)sc2cc(S(C)(=O)=O)ccc23)C=CC1=O	-5	9	1	1	-39	15	x	x	x
COc1cccc(CC2(CO)CCN(Cc3ccc4cccc(F)c4n3)CC2)c1	-5	-3	-1	5	-4	-10	x	x	x
Cc1cccc(C)c1NC(=O)CN1C(=O)S/C(=C\c2cccn2-c2cccc(C(=O)O)c2)C1=O	58*	23	0	18	-16	8	81*	-13	6.6*
O=C(Cn1c(=O)oc2cc(S(=O)(=O)N3CCCCCC3)ccc21)NC1CCCCCCC1	101*	24	2	2	9	-4	54*	-9	-13
COC(=O)[C@@]1(Cc2ccc(F)cc2)[C@H]2c3cc(C(=O)N4CCCC4)n(C)c3C[C@H]2CN1C(=O)c1ccccc1	x	x	0	x	-1	-7	x	x	x
SMILES	Scp-1 inhibitor	DNMT1 inh	LMPTP inh	STEP block	SUMO1-SIM PPI	NadD block	Scp1 confirm	Scp-1 MG ctr	Scp1 DSF
CSc1ccc(CCNC(=O)CSc2ccsc2[N+](=O)[O-])cc1	51*	-1	4	3	-11	3	55*	-22	7.5*
COc1ccc(N2CCN(C(C)C(=O)Nc3nnc(C)s3)CC2)cc1 (centres undefined)	-5	8	-2	-2	-4	-3	x	x	x
Cc1ccc(CC(=O)OC(C)C(=O)NC2CCCCC2C)cc1C (centres undefined)	-2	2	1	0	3	-1	x	x	x
OC(COC1CCCCC1)CN1CCCCC1 (centres undefined)	55*	0	1	2	-1	-1	-18	-17	x
Cc1cccc(C)c1NC(=O)CCCCCC1NC(=O)NC1C (centres undefined)	-5	3	-2	-1	-2	-1	3	-5	x
Cc1ccc(C(c2ccc(C)c(C)c2)C(O)C2OC(=O)C(O)C2O)cc1C (centres undefined)	53*	12	3	0	4	8	23	-5	x
CCC(C)Sc1cccc(-c2nc3cc(C)ccn3c2NC2CCCCC2)c1 (centres undefined)	6	-3	6	1	6	8	x	x	x
Cc1cc(C)c(-c2cc(NC(=O)COC(=O)c3ccc(C#N)cc3)n(-c3ccccc3)n2)cc1C	-6	-5	4	1	1	15	x	x	x
COc1ccc(N(C(C)=O)S(=O)(=O)c2cccs2)cc1	0	-18	-1	0	-2	3	x	x	x
Cc1c(/C(O)=C2\C(=O)C(=O)N(CCN(C)C)C2c2ccccc2)cnn1-c1ccccc1 (centres undefined)	-1	-4	-1	1	-10	5	x	x	x
Cc1cc(C)nc(NS(=O)(=O)c2ccc(NC(=O)c3cc(-c4ccccc4)nc4ccccc34)cc2)n1	-1	-5	3	-3	6	26	x	x	x
Cc1onc(-c2ccccc2)c1C(=O)Nc1ccc(S(=O)(=O)Nc2nccs2)cc1	-4	1	0	-5	-2	-3	x	x	x
